Experimental data pooled from the literature.
Lines come from different studies, so protocols differ.
Effect on: cell growth or viability

| Compound | cell line | technique | concentration | time | quantity | value |
| --- | --- | --- | --- | --- | --- | --- |
| CC(C)(C)c1cnc(CSc2cnc(NC(=O)C3CCN(C(=O)COCCOCCSc4cccc5c4C(=O)N(C4CCC(=O)NC4=O)C5=O)CC3)s2)o1 (stereo not shown) | HH | CCK-8 | 50 nM |  | viability | 97.9% |
| S=C(Nc1ccccc1)Nc1ccc(Oc2nnc(-c3ccc(Cl)cc3)c3ccccc23)cc1 | HepG2 | MTT | 10 µM |  | cell death | 97.2% |
| CNc1ncc2c(/C=C/C(=O)N3CCC(N(C)C)CC3)nn(CC3CCCC3)c2n1 | OE33 | resazurin |  | 5 days | EC50 | 15 µM |
| CC(C)(C)c1cnc(CSc2cnc(NC(=O)C3CCN(CCCCSc4cccc5c4C(=O)N(C4CCC(=O)NC4=O)C5=O)CC3)s2)o1 (stereo not shown) | HH | CCK-8 | 0.1 µM |  | viability | 97.9% |
| Nc1ncnc2c1c(/C=C/C(=O)O)nn2CC1CCCC1 | OE33 | resazurin |  | 5 days | EC50 | > 30 µM |
| C=CC(=O)NC1CCN(c2ncc3ncnc(Nc4ccc(Oc5ccc6c(c5)ncn6C)c(C)c4)c3n2)CC1 | NCI-H292 |  |  |  | EC50 | 0.0826 µM |
| O=C(Nc1ccccc1)Nc1ccc(Oc2nnc(-c3ccc(Cl)cc3)c3ccccc23)cc1 | HepG2 | MTT | 0.625 µM | 24 h | viability | 5.31% |
| CC(C)(C)c1cnc(CSc2cnc(NC(=O)C3CCN(CCCCCCCCSc4cccc5c4CN(C4CCC(=O)NC4=O)C5=O)CC3)s2)o1 (stereo not shown) | HH | CCK-8 | 10 nM |  | viability | 99.7% |
| CNc1ncc2c(/C=C/C(=O)N3CCC(OC)CC3)nn(Cc3ccc(C(F)(F)F)cc3)c2n1 | OE33 | resazurin |  | 5 days | EC50 | 1.32 µM |
| O=C(Nc1ccc(Oc2nnc(-c3ccc(Cl)cc3)c3ccccc23)cc1)c1ccccc1 | HepG2 | MTT | 0.312 µM |  | cell death | 67.5% |
